Entries after “also recorded” stand apart in the source; their conditions may differ. Like-named read-outs stand apart in the source and are kept apart here. Some results are limits rather than exact numbers.

Consider five compounds from PMC2933822 (Chemical research in toxicology, 2010).

Series [1] relates to Human HaCaT keratinocytes. Nature of the series: Phototoxicity / dark cytotoxicity, neutral red uptake assay, UVA. It counts as cell-based. The note with it: for IC50: HaCaT.
For series [2], the system named is A2780 human ovarian carcinoma cells. Nature of the series: Phototoxicity / dark cytotoxicity, neutral red uptake assay, UVA. The format is cell-based. The conditions noted are these: for IC50: neutral red dye uptake; for IC50 (cisplatin)/IC50(photoPt): A2780, fold difference vs cisplatin under identical conditions. The essentials:
(§1)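 Cells were kept antibiotic-free in RPMI with 10% FBS at 37 °C in 5% CO2. They were washed in PBS, then given the test compound in EBSS for 1 h at 37 °C. Light plates received 5 J cm−2 UVA (1.77 mW cm−2, λmax 365 nm, below 320 nm filtered); dark plates were sham irradiated in parallel. Read-out was neutral red uptake. IC50 came from non-linear regression, 2-4 experiments in triplicate. The ratio is cisplatin IC50 (same conditions) over complex IC50.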

Series [3] relates to cisplatin-resistant derivative cell line A2780CIS. The series is described as above. The format is cell-based, human. The conditions noted are these: for IC50: neutral red dye uptake. Put shortly:
as §1

In series [4] the test system is DNA. Nature of the series: Comet assay. The format is cell-based, human. The conditions noted are these: +UVA 5 J cm^−2, then H2O2.
In series [5] the test system is HaCaT, A2780, A2780CIS. Nature of the series: Photo- and dark cytotoxicity stated in words across the cell lines. It counts as cell-based, human. The note with it: UVA 365 nm irradiation. Put shortly:
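HaCaT keratinocytes (DMEM, 5% FBS, 1% non-essential amino acids) and A2780 or A2780CIS cells (RPMI, 10% FBS) were grown at 37 °C without antibiotics. Cells were PBS-washed, then exposed 1 h at 37 °C to test compound in EBSS. They received 5 J cm−2 UVA (1.77 mW cm−2, λmax 365 nm, <320 nm filtered), with sham-irradiated parallel dark plates. Read-out was neutral red uptake. IC50s came from non-linear regression, 2-4 experiments in triplicate.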

The test system of series [6] is Human HaCaT keratinocytes. The note with it: cited from earlier work.
For series [7], the system named is a number of cell lines. The note with it: photoactivated; cited from earlier work.
The test system of series [8] is cisplatin-resistant derivative cell line A2780CIS. The conditions noted are these: cited from earlier work.
Series [9] has as its system A2780 human ovarian carcinoma cells. The note with it: cited from earlier work.
Setting [10] is: +365 nm (5 J cm^−2 UVA), 1 h treatment, neutral red dye uptake.
Setting [11] is: Dark (sham irradiated), neutral red dye uptake.

Regarding `CN(C)CCCN1c2ccccc2Sc2ccc(Cl)cc21` [CPZ, Chlorpromazine, reference compound], the IC50 (usually the concentration that inhibits the measured activity by half) in series [1] (Homo sapiens, light or radiation study) is 240 µM; in series [1] (Homo sapiens, light or radiation study, 1 h) it was 9 µM.
Regarding “cis,trans,cis-[Pt(N3)2(OH)2(NH3)(pentylamine)] [Complex 6c]”, the IC50 is above 240 µM in [2] (A2780, +365 nm (5 J cm^−2 UVA)); above 240 µM in series [2] (A2780, Dark (sham irradiated)); above 240 µM in [3] (+365 nm (5 J cm^−2 UVA)); above 240 µM in series [3] (Dark (sham irradiated)); 224 µM in [1] (setting [10]); above 240 µM in series [1] (setting [11]). In series [2], the “IC50 (cisplatin)/IC50(photoPt)” value worked out at 0.6.
For the compound “cis,trans,cis-[Pt(N3)2(OH)2(NH3)(propylamine)] [Complex 4c]”, the IC50 in [2] (A2780, +365 nm (5 J cm^−2 UVA)) is 93.4 µM; in [2] (A2780, Dark (sham irradiated)), above 257 µM; in series [1] (setting [10]), 204 µM; in [1] (setting [11]), above 257 µM. In addition, the “IC50 (cisplatin)/IC50(photoPt)” value in series [2] was 1.6.
As to “cis,trans,cis-[Pt(N3)2(OH)2(NH3)(pyridine)] [Complex 7c]”, the IC50 was 79.6 µM in series [2] (A2780, +365 nm (5 J cm^−2 UVA)); above 244 µM in series [2] (A2780, Dark (sham irradiated)); 109 µM in series [3] (+365 nm (5 J cm^−2 UVA)); above 244 µM in [3] (Dark (sham irradiated)); 101 µM in series [1] (setting [10]); above 244 µM in [1] (setting [11]). For the same compound, the “IC50 (cisplatin)/IC50(photoPt)” value in series [2] was found to be 1.9; in [3] (fold difference vs cisplatin under identical conditions), 2.4. Further, in series [4], the “inhibition of DNA migration (DNA crosslinking), irradiated samples” value was “more effective at inhibiting DNA migration (at low doses)”. Besides, the “phototoxicity / photocytotoxicity” value in [5] is listed as “the most phototoxic cis compounds investigated”. Moreover, in [1] (HaCaT cells, UVA), the “fold less phototoxic than 7t” value is “approximately 10 fold”.
Take “trans,trans,trans-[Pt(N3)2(OH)2(NH3)(py)] [Complex 7t]”: the entries for the “IC50 (cisplatin)/IC50(photoPt)” value in [6], in [8] and in series [9] were 21.2, 15.4 and 80.0, respectively. The “fold more cytotoxic following irradiation than treatment with cisplatin” value in [7] is recorded as “up to 90 ×”. Besides, in series [5], the “phototoxicity / photocytotoxicity” value is on record as “the most phototoxic molecule tested; also recorded: the most phototoxic complex which still maintains dark stability”.
